Experimental data taken from the RNAGym collection of RNA variant scans (doi:10.1126/science.aae0568).
This sample holds only a part of the variants without activity.

B1: tRNA (parent)
chain: GUUCCGUUGGCGUAAUGGUAACGCGUCUCCCUCCUAAGGAGAAGACUGCGGGUUCGAGUCCCGUACGGAACG

Variants of: B1
Test: yeast fitness relative to wild type (ratio to wild type); higher = fitter; tRNA-Arg(CCU), competitive growth, 37 C, YPD
In short: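 Changes in genotype frequencies gave Darwinian fitness relative to wild type. Frequencies were read by 100-nucleotide paired-end sequencing of gene amplicons before and after pooled Saccharomyces cerevisiae strains, carrying tRNA-Arg(CCU) gene variants at the native locus, were competed in YPD at 37°C for 24 hours in six replicates. A genotype was kept only with ≥ 100 starting reads, and estimates < 0.5 were set to 0.5.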
Work on C5U A43C yielded a yeast fitness of 0.813. In the case of C5U C11A C31U C34U, the yeast fitness is reported as at most 0.5. In the case of C5U A14U G17C C33U G52C G63A, the yeast fitness is reported as at most 0.5. Work on C5G U64G C66U yielded a yeast fitness of 0.593. Work on C5U A14G A65U G67A yielded a yeast fitness of 0.689. In the case of C5U C11U U32G C33A U47A C62U C66G, the yeast fitness is reported as at most 0.5. Work on C5U C11U A15C C29A C30A A36U G38C C61U C66A yielded a yeast fitness of at most 0.5. For C5U A20C G39C G58A, the yeast fitness was at most 0.5. Variant C5U A21C C31U has a yeast fitness of 0.695. C5U C33G C61A C66U gave a yeast fitness of at most 0.5. C5U A20U U28G U32G C34G gave a yeast fitness of at most 0.5. In the case of C5U A15C A21G C27U C46U, the yeast fitness is reported as at most 0.5. In the case of C5U C29G C30G, the yeast fitness is reported as at most 0.5. With C5U A65G A69G A70U the yeast fitness was at most 0.5. C5U C11U A36U C62A gave a yeast fitness of at most 0.5. For C5U A36U C49G, the yeast fitness was at most 0.5. Variant C5U A45U C62G A65G has a yeast fitness of 0.698. Work on C5U A20C A36G G52C yielded a yeast fitness of 0.567. In the case of C5U C11G C33G, the yeast fitness is reported as at most 0.5. For C5U C22G C29G U32C, the yeast fitness was at most 0.5. C5U C22A A45C gave a yeast fitness of 0.564. For C5U A14C G41C, the yeast fitness was 0.613. With C5U A21U C62U A70C the yeast fitness was at most 0.5. Variant C5U C30A C33G A42C C62A has a yeast fitness of at most 0.5. Variant C5U A15G A42G G58C G68A has a yeast fitness of at most 0.5. In the case of C5U A20U C30U, the yeast fitness is reported as at most 0.5. C5U A20U A45C C60U C61A gave a yeast fitness of at most 0.5. With C5U A21U C31G A37C C66U the yeast fitness was 0.51. C5U A20C C29A C49G A57G gave a yeast fitness of at most 0.5. C5U A14G U26C showed a yeast fitness of 0.662. With C5U A14U C31G G63A the yeast fitness was 0.575. For C5U A20U C61U C62U, the yeast fitness was at most 0.5. With C5U C11A A14G A42G C49U U64A the yeast fitness was at most 0.5. For C5U A40C A42G, the yeast fitness was 0.558. C5U C31U C34U gave a yeast fitness of at most 0.5. Work on C5U A21U A40U yielded a yeast fitness of 0.57. C5U C34A C55U gave a yeast fitness of 0.529. C5U C11A C24G C27G A36U G38C C60G C66A showed a yeast fitness of 0.522. Variant C5U C27G G38A has a yeast fitness of 0.515. Work on C5U C22U C27U A42G C55A C60A yielded a yeast fitness of at most 0.5. C5U C30U A37C U54A showed a yeast fitness of at most 0.5. C5U C24U A36G C46A gave a yeast fitness of 0.92. In the case of C5U C31U U47C, the yeast fitness is reported as 0.701. Variant C5U A37C A43C A45C has a yeast fitness of at most 0.5. For C5U C24U G41C, the yeast fitness was at most 0.5. C5U C22G C29G C60A G67A gave a yeast fitness of at most 0.5. For C5U C22G C24G C31U C55A, the yeast fitness was at most 0.5. Work on C5U C27G A40C yielded a yeast fitness of at most 0.5. Variant C5U C11A G50C C66U has a yeast fitness of at most 0.5. Variant C5U A36G C55G has a yeast fitness of at most 0.5. With C5U A15U C30G C33G A40G A43U the yeast fitness was at most 0.5. Variant C5U C31A G56A has a yeast fitness of 0.562. C5U C29U A43G showed a yeast fitness of 0.632. With C5U A14G A65G the yeast fitness was 0.69. In the case of C5U A15G U19A A21U C34U, the yeast fitness is reported as at most 0.5. C5U C11A C24G C27G A36U G38C A70C showed a yeast fitness of at most 0.5. C5U C11A U13C C24G C30G C46U showed a yeast fitness of 0.629. In the case of C5U A37C G52C, the yeast fitness is reported as at most 0.5. In the case of C5U C29A A69C, the yeast fitness is reported as at most 0.5. With C5U A15C the yeast fitness was 0.763. With C5U A21G A42U G58A the yeast fitness was 1.02. C5U A14C A15U G17A U26C A42U A45C gave a yeast fitness of 0.508. C5U C29A A42G C61G gave a yeast fitness of at most 0.5. With C5U A45C A70G the yeast fitness was 0.76. Work on C5U A45C A70U yielded a yeast fitness of 0.813. Work on C5U C31U G41A U64C yielded a yeast fitness of at most 0.5. In the case of C5U A15U A20C C55A, the yeast fitness is reported as at most 0.5. Variant C5U C11A A21G G23C U64A has a yeast fitness of at most 0.5. Variant C5U A15U C31U A43U C49U has a yeast fitness of at most 0.5. For C5U C11G G48C C66U, the yeast fitness was at most 0.5. For C5U C22G U47C, the yeast fitness was 0.687. With C5U C22G C29A A45U A70C the yeast fitness was at most 0.5. Variant C5U A21U C33U G50A has a yeast fitness of 0.65. For C5U A14U C29U C46G, the yeast fitness was at most 0.5. C5U C30U A42C C60G showed a yeast fitness of at most 0.5. In the case of C5U C34G A37U C49G G56A, the yeast fitness is reported as at most 0.5. For C5U A45U C46G C60A, the yeast fitness was 0.597. Variant C5U A20C U53A has a yeast fitness of 0.544. For C5U C33U U54C G58A, the yeast fitness was 0.703. C5U A42U C49G C60A gave a yeast fitness of 0.575. For C5U C30A A42U A69C, the yeast fitness was at most 0.5. Variant C5U C30G A57C has a yeast fitness of 0.715. Variant C5U A14C G63A has a yeast fitness of at most 0.5. Work on C5U A21G G44C A57U C62U yielded a yeast fitness of at most 0.5. Work on C5U C11U A36U C49G yielded a yeast fitness of at most 0.5. Variant C5U C22U C34U G41A A45G has a yeast fitness of at most 0.5. With C5U A14C A69C the yeast fitness was at most 0.5. For C5G U53G A65G, the yeast fitness was at most 0.5. Variant C5U A43U C49U has a yeast fitness of 0.555. C5U C27U U35G A36G G58C C66U showed a yeast fitness of at most 0.5. C5U A14C gave a yeast fitness of 0.593. In the case of C5U C22G A40G, the yeast fitness is reported as 0.741. Work on C5U C11A A43U C66U yielded a yeast fitness of 0.621. For C5U A40U A42C A65U, the yeast fitness was at most 0.5. Variant C5U C24A U47A has a yeast fitness of 0.656. In the case of C5U A37C G50C, the yeast fitness is reported as at most 0.5. C5U C22G A69C gave a yeast fitness of 0.691. In the case of C5U C22U G41C C49G U59G G63A C66U, the yeast fitness is reported as at most 0.5. Work on C5U C22G U26G A42C yielded a yeast fitness of at most 0.5. C5U C22G C29A C61A gave a yeast fitness of at most 0.5. With C5G U54C G56C G58A the yeast fitness was at most 0.5. With C5U A21G C27U G41A the yeast fitness was at most 0.5. For C5U A21U, the yeast fitness was 0.766. Work on C5U A21C yielded a yeast fitness of 0.897. Work on C5U C34A U53A yielded a yeast fitness of 0.562. In the case of C5U C31G A57U, the yeast fitness is reported as at most 0.5. With C5U A14U G41C the yeast fitness was at most 0.5. Work on C5U A14G C24U U28C yielded a yeast fitness of at most 0.5. Variant C5U A37G U59G G68C has a yeast fitness of at most 0.5. C5U A42U C55U A69C gave a yeast fitness of at most 0.5. In the case of C5U A14C C62A, the yeast fitness is reported as 0.504. In the case of C5U C31G A40G A45G C46G G48A C62U G63A, the yeast fitness is reported as at most 0.5. In the case of C5U A42U, the yeast fitness is reported as 0.838. In the case of C5U A14G C33G A40G, the yeast fitness is reported as at most 0.5. C5U A20U C30U G63A showed a yeast fitness of at most 0.5. Work on C5U C31G U47C G48C yielded a yeast fitness of at most 0.5. In the case of C5U A15U G39A U53A G68C, the yeast fitness is reported as at most 0.5. C5U C30G A69C A70G gave a yeast fitness of at most 0.5. C5U C11U C24A C55A A65G showed a yeast fitness of at most 0.5. In the case of C5U C22U A37C G48U C55A, the yeast fitness is reported as at most 0.5. In the case of C5U C24U U32A C55G A69U, the yeast fitness is reported as at most 0.5. For C5U A43U C66U, the yeast fitness was 0.68. C5U A14C C61U showed a yeast fitness of 0.562. Variant C5U A45G C62U has a yeast fitness of 0.994. In the case of C5U A15U G63A A70U, the yeast fitness is reported as 0.807. In the case of C5U C27U A36G, the yeast fitness is reported as 0.75. In the case of C5U C34G U35C, the yeast fitness is reported as 0.533. C5U A21G C27U G41A G63U gave a yeast fitness of at most 0.5. For C5U C11G C22G C46G, the yeast fitness was at most 0.5. C5U A40G C49U C62U A65G gave a yeast fitness of at most 0.5. C5U A57U G63A showed a yeast fitness of at most 0.5. In the case of C5U C27U, the yeast fitness is reported as 1.09. In the case of C5U A21U C30G G58C, the yeast fitness is reported as at most 0.5. C5U C24U G56C showed a yeast fitness of 0.53. For C5U A14G U26C C30U A42C C61G, the yeast fitness was at most 0.5. Variant C5U A14U U32A U54C C55U has a yeast fitness of at most 0.5. Work on C5U A20U A36G yielded a yeast fitness of 0.674. With C5U A21U A37C C61A A65C the yeast fitness was at most 0.5. Work on C5U A20C G23C C24U C31U U64C yielded a yeast fitness of at most 0.5. C5U C33U A36C U54C gave a yeast fitness of at most 0.5. Variant C5U C11U C60U A69U has a yeast fitness of 0.538. For C5U C22U U26A C55G, the yeast fitness was at most 0.5. C5U A20C A21U U53C U64A showed a yeast fitness of at most 0.5. For C5U A21G G39C, the yeast fitness was 0.515. Work on C5U A37G A40C U47A yielded a yeast fitness of at most 0.5. C5U A15G A20G C27G C33U G63A showed a yeast fitness of at most 0.5. With C5U C22A G25A C66U the yeast fitness was at most 0.5. In the case of C5U A43C C49U G50A, the yeast fitness is reported as at most 0.5. Work on C5U C24A G67C yielded a yeast fitness of 0.547. Variant C5U A43G G48A has a yeast fitness of 0.678. With C5U C27G U28A C30G C31U G67A the yeast fitness was at most 0.5. Work on C5U A14U C46U G52C A69U yielded a yeast fitness of at most 0.5. C5U A42G G51C G56A showed a yeast fitness of 0.698. For C5U A42G G56C, the yeast fitness was at most 0.5. Variant C5U C24U A36G C46A U47C C55A has a yeast fitness of at most 0.5. For C5U C27G C31G G50C G58C, the yeast fitness was 0.743. Variant C5U C27G G68C has a yeast fitness of 0.577. Work on C5U A15G C66U yielded a yeast fitness of 0.632. In the case of C5U C31G C33G C34U C49U G68A, the yeast fitness is reported as 0.543. C5U A40U A42G A57C gave a yeast fitness of at most 0.5. C5U A14C A70U gave a yeast fitness of at most 0.5. Variant C5U C27G C60A has a yeast fitness of at most 0.5. Variant C5U C24A has a yeast fitness of 0.597. In the case of C5U A20C C27U G39A G56A G58C, the yeast fitness is reported as at most 0.5. In the case of C5U A15G A42C C49A, the yeast fitness is reported as at most 0.5. Variant C5U A21U C31U G52A A69G has a yeast fitness of at most 0.5. C5U C29U C34G showed a yeast fitness of at most 0.5.
